The values that follow come from ChEMBL document CHEMBL5365527, “Structure-Guided Design of Nurr1 Agonists Derived from the Natural Ligand Dihydroxyindole” (J Med Chem, 2023).

Data set [1] deals with HEK-293T. Briefly: Cytotoxicity against human HEK293T cells assessed as reduction in cell viability at 100 uM incubated for 24 hrs by WST-8 assay. The class given is toxicity, cell-based. In a few lines:
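HEK293T cells were seeded on collagen G-coated wells, 10,000 per well, and after 24 h exposed to compound in Opti-MEM with 0.1% DMSO for 24 h; 0.1% DMSO alone served as untreated control. Metabolic activity was read by WST-8 (10%, 4 h) absorbance at 450 nm. Four biologically independent repeats.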
On the technique in general: Formazan colour is commonly taken as a measure of viable cells.

The target of data set [2] is T1, Nuclear receptor subfamily 4 group A member 2 (Homo sapiens, UniProt P43354). Nature of the data set: Agonist activity at Gal4-fused human Nurr1 LBD transfected in human HEK293T cells co-transfected with pFR-Luc/pRL-SV40 assessed as activation of luciferase activity incubated for 16 hrs by Dual-Glo luciferase assay.
T1 sequence (P43354 whole entry, the tested form may be a part): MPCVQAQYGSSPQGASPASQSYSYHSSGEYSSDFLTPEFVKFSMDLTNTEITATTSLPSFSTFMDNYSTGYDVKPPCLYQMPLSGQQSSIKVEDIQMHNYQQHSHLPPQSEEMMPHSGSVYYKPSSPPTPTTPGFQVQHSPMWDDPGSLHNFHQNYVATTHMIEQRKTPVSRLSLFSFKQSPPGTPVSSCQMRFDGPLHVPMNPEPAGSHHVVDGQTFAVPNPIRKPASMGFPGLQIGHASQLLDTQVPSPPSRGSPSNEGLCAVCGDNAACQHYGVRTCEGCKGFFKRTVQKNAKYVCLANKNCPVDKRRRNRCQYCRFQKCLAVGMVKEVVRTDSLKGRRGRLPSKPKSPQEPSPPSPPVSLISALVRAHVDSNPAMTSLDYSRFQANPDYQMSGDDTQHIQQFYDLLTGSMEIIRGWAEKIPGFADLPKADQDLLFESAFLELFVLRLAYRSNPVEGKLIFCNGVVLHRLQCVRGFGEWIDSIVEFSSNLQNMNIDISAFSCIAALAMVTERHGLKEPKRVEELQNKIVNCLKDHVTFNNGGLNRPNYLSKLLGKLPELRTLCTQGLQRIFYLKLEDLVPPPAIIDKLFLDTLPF
In data set [3] the target is T1, Nuclear receptor subfamily 4 group A member 2. Nature of the data set: Binding affinity to Nurr1 LBD (unknown origin) assessed as dissociation constant by Isothermal titration calorimetry.
For data set [4], the system named is HEK-293T. Briefly: Cytotoxicity against human HEK293T cells co-transfected with Gal4-fused human Nurr1 LBD and pFR-Luc/pRL-SV40 assessed as decrease in renilla luciferase activity at 100 uM incubated for 16 hrs by Dual-Glo luciferase assay relative to control.
Data set [5] concerns the target T1, Nuclear receptor subfamily 4 group A member 2. Nature of the data set: Binding affinity to Nurr1 LBD (unknown origin) at 200 uM by Isothermal titration calorimetry.
Data set [6] deals with HEK293T. Briefly: Agonist activity at Nurr1 LBD (unknown origin) transfected in human HEK293T cells co-transfected with pFR-Luc/pRL-SV40 assessed as maximum activation of luciferase activity at 1 uM incubated for 16 hrs in presence of 5-Chloro-N-{5-chloro-2-[2-(dimethylamino)ethoxy]phenyl}-1H-indole-6-carboxamide by Gal4 hybrid reporter gene assay relative to control. The class given is cell-based. Conditions: filed as agonist. In a few lines:
(§1)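 Gal4–Nurr1 LBD hybrid reporter assay in HEK293T cells (DMEM high glucose, 10% FCS, 37 °C, 5% CO2), transiently transfected with pFA-CMV-hNurr1-LBD, pFR-Luc reporter and pRL-SV40 control. Treatment began 5 h after transfection, 16 h in Opti-MEM with 0.1% DMSO, read by dual luciferase. Firefly/Renilla ratio ×1000 gave RLU; fold activation taken vs untreated control. At least three independent experiments, each in duplicate.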
(A reporter such as luciferase makes a cellular process visible.)

In data set [7] the test system is HEK293T. Nature of the data set: Agonist activity at Nurr1 LBD (unknown origin) transfected in human HEK293T cells co-transfected with pFR-Luc/pRL-SV40 assessed as maximum activation of luciferase activity at 1 uM incubated for 16 hrs in presence of 7-Chloro-N-{5-chloro-2-[2-(dimethylamino)ethoxy]phenyl}quinolin-4-amine by Gal4 hybrid reporter gene assay relative to control. The class given is cell-based. Conditions: filed as agonist. Summed up:
as §1

The target in data set [8] is Nuclear receptor subfamily 4 group A member 2 (Rattus norvegicus) (UniProt Q07917). Nature of the data set: Agonist activity at Nurr1 in rat N27 cells assessed as increase in SOD1 mRNA expression level at 30 to 100 uM incubated for 16 hrs by qPCR analysis. Conditions: filed as agonist, dose 30-100 µM. The class given is cell-based. Summed up: (§2)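 Rat N27 dopaminergic cells in RPMI 1640 with 10% FCS, switched to 0.2% FCS 7 h after seeding and held 24 h more. Stimulated 16 h with compound in 0.1% DMSO, with 0.1% DMSO as vehicle control. Total RNA was heat-linearized at 65 °C before reverse transcription. SYBR green qPCR ran 40 cycles with a melt curve. Target mRNA normalized to GAPDH by ΔCt, expressed relative to vehicle.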
Nuclear receptor subfamily 4 group A member 2 (Rattus norvegicus), sequence (Q07917 whole entry): as the sequence (P43354 whole entry, the tested form may be a part) above, with T131S, P182R, E354D counted along it
A general note: Real-time PCR tracks product formation cycle by cycle.

Data set [9] has the same target. Nature of the data set: Agonist activity at Nurr1 in rat N27 cells assessed as increase in TH mRNA expression level at 30 to 100 uM incubated for 16 hrs by qPCR analysis. The class given is cell-based. As to conditions: filed as agonist, dose 30-100 µM. Summed up: as §2
For data set [10] the target is unchanged. Briefly: Agonist activity at Nurr1 in rat N27 cells assessed as increase in SOD2 mRNA expression level at 30 to 100 uM incubated for 16 hrs by qPCR analysis. The class given is cell-based. As to conditions: filed as agonist, dose 30-100 µM. Summed up: as §2
For data set [11] the target is unchanged. Briefly: Agonist activity at Nurr1 in rat N27 cells assessed as increase in VMAT mRNA expression level at 30 to 100 uM incubated for 16 hrs by qPCR analysis. The class given is cell-based. Conditions: filed as agonist, dose 30-100 µM. In a few lines:
as §2

A short description of data set [12]: Glutathione reactivity at pH 7.4 assessed as compound remaining at 125 uM incubated upto 24 hrs by LC-UV-ESI-MS analysis. The class given is physicochemical. Conditions: pH 7.4, 24 h. Summed up: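 Compound (125 μM final) was shaken at 37 °C with 2.5 mM glutathione in PBS pH 7.4 (1% DMSO final). Aliquots at 0, 6, 18 and 24 h were diluted in mobile phase containing an internal standard. They were analyzed by reversed-phase LC with UV at 254 nm and positive ESI-MS in SIM mode. AUC was corrected to the internal standard. Run three times.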

As a reminder, the EC50 is the concentration at which the effect is half-maximal. As usually defined, the Kd is the equilibrium constant for the complex coming apart. In general, Emax refers to the maximal effect, on the per cent scale that the assay sets.

Each structure is given as a SMILES string. Active and inactive are the calls of the source. No cut-off for these calls is given here.

As for `O=C(NCCN1CCC2CCCCC2C1)c1cc2[nH]ccc2cc1Cl` (stereo not given), the Activity entry in the data set with HEK-293T [1] and in the data set with HEK-293T [4] was “Non-Toxic” in each case. In [2], the EC50 is 12 µM. Moreover, in data set [3], the Kd is 3.2 µM.
For the molecule `Nc1cc(CNC(=O)c2cc3[nH]ccc3cc2Cl)cc(C(F)(F)F)c1`, the Activity entry with HEK-293T [4] is listed as “Toxic”.
The same measure, in the same setting: for `NC1CCC(CC2CCC(N)CC2)CC1` (stereo not given) the value was “Non-Toxic”.
For `CCN1CCN(c2ccc(Cl)cc2N)CC1`, the Activity entry in the data set on HEK-293T [4] is reported as “Non-Toxic”.
Turning to `NCc1ccc2cc[nH]c2c1`, the Activity result with HEK-293T [4] was “Non-Toxic”.
For the molecule `NCC1CCN(Cc2ccccc2)CC1`, the Activity entry with HEK-293T [4] is recorded as “Non-Toxic”.
Same read-out and setting: next, `CCN(CC)CC1CCCCC1N` (stereo not given): “Toxic”; `CCN1CCN(c2ccc(Cl)cc2NC(=O)c2cc3[nH]ccc3cc2Cl)CC1`: “Non-Toxic”; `NC1CCC(CC2CCC(NC(=O)c3cc4[nH]ccc4cc3Cl)CC2)CC1` (stereo not given): “Toxic”.
The same measure, in the same setting: next, `CC1CCN(CCCN)CC1`: “Non-Toxic”; `CN(C)CCc1ccc(CN)cc1`: “Non-Toxic”.
As for `CN1CCC(Nc2ccccc2NC(=O)c2cc3[nH]ccc3cc2Cl)CC1`, the Activity entry in the data set on HEK-293T [4] is “Non-Toxic”.
As for `O=C(NCCNC1CCCCC1)c1cc2[nH]ccc2cc1Cl`, the Activity result in the data set with HEK-293T [4] is recorded as “Non-Toxic”.
For the molecule `CN(C)CCOc1ccc(Cl)cc1NC(=O)c1cc2c(ccn2C)cc1Cl`, in data set [2], the EC50 stood at 16 µM. For the same molecule, the Kd in [3] came to 1 µM.
For `O=C(NCCC12CCCN1CCC2)c1cc2[nH]ccc2cc1Cl`, in the data set on HEK-293T [4], the Activity result is listed as “Non-Toxic”.
For `CN(C)CCOc1ccc(Cl)cc1N`, the Activity entry in the data set on HEK-293T [4] was “Non-Toxic”.
On to `CN(C)Cc1ccccc1CN`, for which the Activity result with HEK-293T [4] is listed as “Non-Toxic”.
Take `CCN(CC)CC1CCCCC1NC(=O)c1cc2[nH]ccc2cc1Cl` (stereo not given): the Activity entry with HEK-293T [4] is on record as “Non-Toxic”.
On to `CC(C)CN1CCC(NC(=O)c2cc3[nH]ccc3cc2Cl)CC1`, for which the Activity entry in the data set with HEK-293T [4] is “Non-Toxic”.
Turning to `CC1CCN(CCCNC(=O)c2cc3[nH]ccc3cc2Cl)CC1`, the Activity entry in the data set with HEK-293T [1] and in the data set on HEK-293T [4] was “Non-Toxic” throughout. In [5], the outcome was inactive.
For the molecule `C#CCOc1cccc(-c2ccc(NC(=O)C3=C(C(=O)O)CCC3)c(F)c2)c1`, the Emax came to 134% with HEK293T [6] and 177% with HEK293T [7].
Turning to `O=C(NCC1CCN(Cc2ccccc2)CC1)c1cc2[nH]ccc2cc1Cl`, the Activity entry in the data set with HEK-293T [4] is “Non-Toxic”.
Regarding `CN(C)Cc1ccccc1CNC(=O)c1cc2[nH]ccc2cc1Cl`, the Activity result in the data set with HEK-293T [4] was “Non-Toxic”.
Turning to `Nc1ccccc1NCCCn1ccnc1`, the Activity result with HEK-293T [4] is “Non-Toxic”.
As to `CC(C)N1CCC(NC(=O)c2cc3[nH]ccc3cc2Cl)CC1`, the Activity result in the data set on HEK-293T [1] and with HEK-293T [4] was “Non-Toxic” in each case. In data set [5], the result was inactive.
With `CN1CCC(CN)(c2ccccc2)CC1`, the Activity result in the data set with HEK-293T [4] is “Non-Toxic”.
For `CCN(CC)C1CCC(NC(=O)c2cc3[nH]ccc3cc2Cl)CC1` (stereo not given), the Activity entry with HEK-293T [1] and in the data set on HEK-293T [4] was “Non-Toxic” each time. Moreover, the result in [5] was inactive.
Regarding `NCCNC1CCCCC1`, the Activity entry in the data set on HEK-293T [4] was “Non-Toxic”.
For `CN(C)C(CNC(=O)c1cc2[nH]ccc2cc1Cl)c1ccc(F)cc1` (stereo not given), the Activity result in the data set on HEK-293T [4] is given as “Non-Toxic”.
Turning to `O=C(Nc1ccccc1NCCCn1ccnc1)c1cc2[nH]ccc2cc1Cl`, in the data set with HEK-293T [4], the Activity result was “Non-Toxic”.
Same read-out and setting: for `CCN(CC)C1CCC(N)CC1` (stereo not given) the value was “Non-Toxic”.
For the molecule `Clc1ccc2[nH]ccc2c1`, the Activity entry in [8], in data set [9], in data set [10] and in data set [11] was “Dose-Dependent Effect” each time. Also, the EC50 in data set [2] was 40 µM.
Regarding `CN(C)CCOc1ccc(Cl)cc1NC(=O)c1cc2[nH]ccc2cc1Cl`, the Activity result in the data set with HEK-293T [1] and in the data set with HEK-293T [4] was “Non-Toxic” throughout. For the same molecule, in [12], the Stability entry is listed as “Stable”.
As for `CN1CCC(CNC(=O)c2cc3[nH]ccc3cc2Cl)(c2ccccc2)CC1`, the Activity result in the data set on HEK-293T [4] is on record as “Non-Toxic”.
On the same count and under the same terms, next, `CC(C)N1CCC(N)CC1`: “Non-Toxic”; `CC(C)CN1CCC(N)CC1`: “Non-Toxic”; `O=C(NCc1ccc2[nH]ncc2c1)c1cc2[nH]ccc2cc1Cl`: “Toxic”.
On to `NCCC12CCCN1CCC2`, for which, in the data set on HEK-293T [4], the Activity entry is recorded as “Non-Toxic”.
Still for that read-out and setting: for `NC(=O)CC1(N)CCCCC1` the value was “Non-Toxic”.
With `CN1CCC(Nc2ccccc2N)CC1`, in the data set on HEK-293T [4], the Activity result is on record as “Toxic”.
Regarding `NC(=O)CC1(NC(=O)c2cc3[nH]ccc3cc2Cl)CCCCC1`, the Activity result in the data set on HEK-293T [4] is given as “Non-Toxic”.
`NCc1ccc2[nH]ncc2c1`: in the data set with HEK-293T [4], the Activity result is “Non-Toxic”.
On to `NCCN1CCC2CCCCC2C1` (stereo not given), for which the Activity entry in the data set with HEK-293T [4] is reported as “Non-Toxic”.
For the molecule `O=C(NCCc1c[nH]c2ccc(F)cc12)c1cc2[nH]ccc2cc1Cl`, the Activity entry with HEK-293T [4] is “Toxic”.
Regarding `CCCCN1CCC(CNC(=O)c2cc3[nH]ccc3cc2Cl)C1` (stereo not given), the EC50 in data set [2] amounted to 28 µM. Further, in [3], the Kd was 16 µM. The Activity result in the data set on HEK-293T [4] is given as “Non-Toxic”.
`NCCc1c[nH]c2ccc(F)cc12`: in the data set with HEK-293T [4], the Activity entry is “Non-Toxic”.
With `CCCCN1CCC(CN)C1` (stereo not given), in the data set with HEK-293T [4], the Activity entry is given as “Non-Toxic”.
As to `CN(C)CCc1ccc(CNC(=O)c2cc3[nH]ccc3cc2Cl)cc1`, the Activity result in the data set with HEK-293T [4] was “Non-Toxic”.
On the same count and under the same terms, for `NCc1cc(N)cc(C(F)(F)F)c1` the value was “Non-Toxic”; for `O=C(NCc1ccc2cc[nH]c2c1)c1cc2[nH]ccc2cc1Cl`, “Non-Toxic”; for `CN(C)C(CN)c1ccc(F)cc1` (stereo not given), “Non-Toxic”.
